SMILES strings stand for the structures.

This note sets out measurements from ChEMBL document CHEMBL1133861, “A novel class of highly potent, selective, and non-peptidic inhibitor of Ras farnesyltransferase (FTase)” (Bioorg Med Chem Lett, 2001).

The test system of one experiment is A549. Put plainly: Inhibition of anchorage independent growth of human tumor cell line A549 K-ras-transformed in soft agar. Format: functional. The method, boiled down: (§1)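 Cells adapted 2–3 days in DMEM + 10% FBS after thawing. Bottom layer 0.5% agar with DMEM/FBS and compound; top layer 0.33% agar with compound, cells at 2–5×10^3 cells/mL. Colonies counted by microscope after two weeks in humidified CO2 incubator. GI50 from plot of % colony growth versus log10 concentration for each cell line.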

Experiment [1] has as its system HCT-116. Kind of experiment: Percent inhibition of tumor growth relative to control tumors in tumor xenograft nude mice against HCT116 at a dose of 60 mg/kg, bid on day 21;p<0.001. As to conditions: Mus musculus, HCT-116, 504 h. It counts as functional, Homo sapiens. The method, boiled down:
(§2)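 Female athymic BALB/c nu/nu mice, 5–7 weeks old, acclimated ≥1 week, inoculated s.c. intrascapularly with 10^7 tumor cells. Tumour volume measured in three dimensions every three days as 1/6·π·L·W·H. At ~100 mm3 mice randomised, 8 per group (Day 0). Dosing by gastric gavage twice daily from Day 1 for 21 days; vehicle 0.9% saline. Ulcerated tumours excluded; Student's t-test.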

For experiment [2], the system named is EJ. Put plainly: Inhibition of anchorage independent growth of human tumor cell line EJ H-ras-transformed in soft agar. Format: functional. The method, boiled down: as §1
The test system of experiment [3] is HCT-116. Kind of experiment: Percent inhibition of tumor growth relative to control tumors in tumor xenograft nude mice against HCT116 at a dose of 40 mg/kg, bid on day 21;p<0.001. It counts as functional, Homo sapiens. The settings on record: Mus musculus, HCT-116, 504 h. The method, boiled down:
as §2

Experiment [4] has as its system EJ. Put plainly: Percent inhibition of tumor growth relative to control tumors in tumor xenograft nude mice against EJ at a dose of 20 mg/kg, bid on day 15;p<0.001. It counts as functional, Homo sapiens. As to conditions: Mus musculus, 360 h. The method, boiled down:
as §2

For experiment [5], the system named is HCT-116. Kind of experiment: Inhibition of anchorage independent growth of human tumor cell line HCT116 K-ras-transformed in soft agar. It counts as functional. The method, boiled down:
as §1

For another experiment, the system named is T-24. Put plainly: Inhibition of anchorage independent growth of human tumor cell line T24 H-ras-transformed in soft agar. It counts as functional. The method, boiled down:
as §1

Another experiment relates to HT-29. Put plainly: Inhibition of anchorage independent growth of human tumor cell line HT-29 K-ras-transformed in soft agar. It counts as functional. The method, boiled down:
as §1

The target of experiment [6] is T1, Protein farnesyltransferase (Homo sapiens, UniProt P49354+P49356). Put plainly: Inhibition of farnesyltransferase activity against K-Ras. It counts as protein-complex assay. The method, boiled down: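 K-Ras used as acceptor substrate with FTase (16.6 nM) and [3H]FPP plus serially diluted inhibitor, 30 min at 37 °C, in HEPES pH 7.4 buffer with Mg2+, Zn2+, KCl, octylglucoside and DTT. Stopped with acidic ethanol, then filter binding and scintillation counting of labeled K-Ras. IC50 is 50% reduction of [3H]FPP transfer; mean of three determinations.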

Experiment [7] has as its target T1, Protein farnesyltransferase. Put plainly: Inhibition of farnesyltransferase activity against H-Ras. Format: protein-complex assay. The method, boiled down:
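FTase (16.6 nM) incubated 30 min at 37 °C with H-Ras substrate, [3H]farnesyl pyrophosphate and serially diluted compound. Buffer: 50 mM HEPES pH 7.4, KCl, MgCl2, ZnCl2, 0.5% N-octylglucoside, 10 mM DTT. Reactions quenched with 10% HCl in ethanol. Farnesylated Ras captured on glass-fiber filters and scintillation counted. IC50 is the concentration halving [3H]FPP incorporation; mean of three experiments.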

The target of experiment [8] is Geranylgeranyl transferase type I (Homo sapiens, UniProt P49354+P53609). Kind of experiment: Inhibition of Geranylgeranyl transferase type I. Format: protein-complex assay.
Experiment [9] concerns EJ. Put plainly: Percent inhibition of tumor growth relative to control tumors in tumor xenograft nude mice (with p<0.001 compared to control) against EJ at a dose of 40 mg/kg, bid on day 15;Regression. Format: functional, organism-based. Also noted: dose 40 mg/kg. As to conditions: Homo sapiens. The method, boiled down: as §2
The test system of experiment [10] is EJ. Kind of experiment: Percent inhibition of tumor growth relative to control tumors in tumor xenograft nude mice (with p<0.001 compared to control) against EJ at a dose of 60 mg/kg, bid on day 15;Regression. Format: functional, organism-based. Also noted: dose 60 mg/kg. The settings on record: Homo sapiens. The method, boiled down: as §2

Usually GI50 stands for the concentration giving 50% growth inhibition. The low end stands for more potent growth inhibition, the high end for less potent growth inhibition. The inhibition in vivo is the change of the read-out against control, counted positive when it falls. A lower inhibition in vivo goes with little suppression. On to `CN1CCN(C(=O)c2cn(Cc3cncn3Cc3ccc4c(c3)OCO4)cc2-c2cccc3ccccc23)CC1` [listing 1 of 3 here], for which the GI50 in the experiment on A549 was 1.2 nM; with EJ [2], 0.56 nM; in the experiment with HCT-116 [5], 17.6 nM; in the experiment with T-24, 0.45 nM; with HT-29 it was 4.5 nM. Besides, the inhibition in vivo at 60 mg/kg in the experiment on HCT-116 [1] is 55%. The same compound had an inhibition in vivo at 40 mg/kg in the experiment with HCT-116 [3] of 43%. The same compound yielded an inhibition in vivo at 20 mg/kg in the experiment on EJ [4] of 78%.
One may read the IC50 as the concentration that inhibits the measured activity by half. High values mean a need for much substance, low ones inhibition by little substance. For the compound `Cn1cncc1Cn1cc(C(=O)N2CCOCC2)c(-c2cccc3ccccc23)c1`, the IC50 in [6] is 100 nM; in experiment [7], 3 nM; in experiment [8], > 100000 nM.
For the compound `O=C(c1cn(Cc2cncn2Cc2ccccc2)cc1-c1cccc2ccccc12)N1CCOCC1`, the IC50 is 2.1 nM in experiment [6] and 1.5 nM in experiment [7].
On to `COCCN(C)C(=O)c1cn(Cc2cncn2Cc2ccc3c(c2)OCO3)cc1-c1cccc2ccccc12`, for which, in experiment [8], the IC50 was determined as 10000 nM.
As to `O=C(c1cn(Cc2cncn2Cc2ccc3c(c2)OCO3)cc1-c1cccc2ccccc12)N1CCOCC1`, the results for the 50% inhibitory concentration (IC50) in [7] and in [8] were 0.9 nM and 12000 nM, respectively.
`O=C(c1cn(Cc2cnc[nH]2)cc1-c1ccccc1)N1CCOCC1` displayed a concentration for half-maximal inhibition (IC50) in experiment [7] of 2000 nM.
Compound `CCOC(=O)c1cn(Cc2c[nH]cn2)cc1-c1cccc2ccccc12` gave a concentration for half-maximal inhibition (IC50) in experiment [7] of 500 nM.
Take `CN1CCN(C(=O)c2cn(Cc3cncn3Cc3ccc4c(c3)OCO4)cc2-c2cccc3ccccc23)CC1` [listing 2 of 3 here]: the results for the half-inhibitory concentration (IC50) in experiment [7] and in [8] were 0.9 nM and 16000 nM, respectively.
As for `CN1CCN(C(=O)c2cn(Cc3cncn3Cc3ccc4c(c3)OCO4)cc2-c2cccc3ccccc23)CC1` [listing 3 of 3 here], the inhibition result in the experiment with EJ [9] and in the experiment on EJ [10] was “Regression” each time.
`O=C(c1cn(Cc2c[nH]cn2)cc1-c1cccc2ccccc12)N1CCOCC1` showed an IC50 in experiment [6] of 1830 nM.
